# Results as given in PubChem BioAssay AID602189 (Broad Institute, 2012).
# Records with an inconclusive call do not appear. The source made the active and inactive calls.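 The calls were made as follows: active = signal drop in every repeat run, with half-maximal concentration at most twice the top valid concentration; inconclusive = the separate test runs give conflicting calls; inactive = inactive in every test run.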
# Test system: not listed separately
# Assay: fluconazole-resistant Candida albicans growth inhibitors – clinical isolate, Alamar Blue, dry powder, confirmation (AID 602189)
# Conditions: C. albicans CaCi-17 growth, Alamar Blue fluorescence, 48 h; at 26 µM (top of the series)
# Outline: (§1)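 times = 48 h compound exposure, 37 °C, static, humidified | assay system = fluconazole-resistant clinical isolate CaCi-17, whole fungal cells | technique = Alamar Blue fluorescence, 1:40 in PBS, read after 2 h | benchmarks = amphotericin B at 10 µM as positive control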
row,SMILES,"activity change, negative = inhibition"
1,NC(=O)c1cccc(C(=O)Nc2nc(-c3ccc4c(c3)CCCC4)cs2)c1,21.1% (inactive)
2,O=C(Nc1nc(-c2ccc3c(c2)CCCC3)cs1)c1ccccc1,-2.83% (inactive)
3,CCOC(=O)N1C(=O)C2(CCCCC2)N(c2ccc(C)cc2)C1=S,-10.2% (inactive)
4,Cc1ccc(C(=O)Nc2nnc(-c3ccccc3)o2)cc1C,-7.38% (inactive)
5,O=C(Nc1nc(-c2ccccn2)cs1)c1ccccc1,57.1% (inactive)
6,C=CCNC(=S)N/N=C(\C)c1ccccn1,-32.2% (inactive)
7,O=C(Nc1nc(-c2ccccc2)cs1)c1ccc(Br)s1,-6.92% (inactive)

# Test system: C. albicans CaCi-17 growth, Alamar Blue fluorescence, 48 h
# Assay: as above
# Conditions: not given
# Outline: as §1
row,SMILES,AC50 [µM]
1,O=C(Oc1c(Cl)cc(Cl)c2cccnc12)c1ccco1,1.5
2,O=C(Nc1nc(-c2ccccn2)cs1)c1ccc(Cl)s1,10.5
3,O=C(NNC(=S)Nc1ccc(Cl)c(Cl)c1)c1ccccn1,1.86
4,O=C(Nc1nc(-c2ccccn2)cs1)c1ccc(Br)s1,4.94
5,Oc1c(C(c2ccccc2Cl)N2CCCCC2)ccc2cccnc12 (stereo not drawn),11.7
6,CN1CCN(C(c2ccc(C(F)(F)F)cc2)c2ccc3cccnc3c2O)CC1 (stereo not drawn),7.72
7,O=C(Nc1nnc(-c2ccc3c(c2)CCCC3)o1)c1ccccc1,25.9
8,Oc1c(CN2CCc3ccccc3C2)cc(Cl)c2cccnc12,5.46
9,Oc1c(C(c2ccc(Cl)cc2)N2CCCC2)ccc2cccnc12 (stereo not drawn),8.73
10,O=C(Nc1nnc(-c2ccc3c(c2)CCCC3)o1)c1ccc(Cl)cc1Cl,17.3
11,C/C(=N\NC(=O)c1cc2ccccc2cc1O)c1ccccn1,5.54
